The subject of this test is Mycobacterium tuberculosis variant bovis. Briefly: Antimycobacterial activity against Mycobacterium bovis BCG Pasteur ATCC 35734 assessed as inhibition of bacterial growth measured after 7 days by resazurin dye based analysis. Format: functional. The settings on record: BCG Pasteur ATCC 35734, 168 h, time 7 day. In outline: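 Strains grown in 7H9 broth with 0.2% glycerol, 10% OADC and 0.05% Tween-80. Inoculum was about 5 × 10^5 CFU/mL, checked by plating on 7H10/OADC agar to be 3–8 × 10^5. Read at 2 days for M. smegmatis and 7 days for M. tuberculosis H37Ra, M. bovis and M. avium. Resazurin 30 μg/mL was then added for one further day. Values are averages of at least two experiments.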
On the technique in general: The colour change of resazurin is a common sign of viable cells or microbes.

SMILES strings stand for the structures. In brackets after ≈: the same amount, converted by molar mass.

Three compounds from ChEMBL document CHEMBL5331111, “Synthetic Biology Facilitates Semisynthetic Development of Type V Glycopeptide Antibiotics Targeting Vancomycin-Resistant Enterococcus” (J Med Chem, 2023) can be followed below.

In general, MIC refers to the least concentration at which growth counts as inhibited.

For `CN1C(=O)[C@@H](c2cc(Cl)c(O)c(Cl)c2)NC(=O)[C@@H]2NC(=O)[C@@H](c3cc(Cl)c(O)c(Cl)c3)NC(=O)[C@H](NC(=O)C(=O)c3cc(Cl)c(O)c(Cl)c3)Cc3c[nH]c4cc(ccc34)-c3cc2cc(c3O)Oc2ccc(cc2)C[C@H]1C(=O)N[C@@H](C(=O)O)c1ccc(O)cc1` [ISOCOMPLESTATIN], the MIC was 64 µg/mL (≈ 48.2 µM).
Take `CN1C(=O)[C@@H]2NC(=O)[C@@H]3NC(=O)[C@@H](c4ccc(O)cc4)NC(=O)[C@H](NC(=O)C(N)c4ccc(O)cc4)Cc4c[nH]c5cc(ccc45)-c4cc3cc(c4O)Oc3ccc(cc3)C[C@H]1C(=O)N[C@@H](C(=O)O)c1ccc(O)c(c1)Oc1ccc2cc1` (stereo partly drawn): the MIC was 8 µg/mL (≈ 7.14 µM).
In the case of `NNC(=O)c1ccncc1` [ISONIAZID], the MIC amounted to 0.13 µg/mL (≈ 0.948 µM).
